Test results as given in ChEMBL document CHEMBL4616671, “Identification of N-Phenyl-7H-pyrrolo[2,3-d]pyrimidin-4-amine Derivatives as Novel, Potent, and Selective NF-κB Inducing Kinase (NIK) Inhibitors for the Treatment of Psoriasis” (J Med Chem, 2020).
The source made the active and inactive calls. No cut-off for these calls is given here.

Key:
[1] = target: Mitogen-activated protein kinase kinase kinase 14 (Mus musculus) (UniProt Q9WUL6); test: (§1) In vivo inhibition of NIK in C57 mouse model of IMQ-induced psoriasis assessed as reduction in NF-kappaB signalling in back skin by measuring decrease in mRNA IL-10 level at 60 to 120 mg/kg, po administered starting from day 3 post IMQ-challenge and measured 2 days post-last dose of IMQ by qPCR analysis; assay type: functional, organism-based
Sequence of Mitogen-activated protein kinase kinase kinase 14 (Mus musculus) (Q9WUL6 whole entry): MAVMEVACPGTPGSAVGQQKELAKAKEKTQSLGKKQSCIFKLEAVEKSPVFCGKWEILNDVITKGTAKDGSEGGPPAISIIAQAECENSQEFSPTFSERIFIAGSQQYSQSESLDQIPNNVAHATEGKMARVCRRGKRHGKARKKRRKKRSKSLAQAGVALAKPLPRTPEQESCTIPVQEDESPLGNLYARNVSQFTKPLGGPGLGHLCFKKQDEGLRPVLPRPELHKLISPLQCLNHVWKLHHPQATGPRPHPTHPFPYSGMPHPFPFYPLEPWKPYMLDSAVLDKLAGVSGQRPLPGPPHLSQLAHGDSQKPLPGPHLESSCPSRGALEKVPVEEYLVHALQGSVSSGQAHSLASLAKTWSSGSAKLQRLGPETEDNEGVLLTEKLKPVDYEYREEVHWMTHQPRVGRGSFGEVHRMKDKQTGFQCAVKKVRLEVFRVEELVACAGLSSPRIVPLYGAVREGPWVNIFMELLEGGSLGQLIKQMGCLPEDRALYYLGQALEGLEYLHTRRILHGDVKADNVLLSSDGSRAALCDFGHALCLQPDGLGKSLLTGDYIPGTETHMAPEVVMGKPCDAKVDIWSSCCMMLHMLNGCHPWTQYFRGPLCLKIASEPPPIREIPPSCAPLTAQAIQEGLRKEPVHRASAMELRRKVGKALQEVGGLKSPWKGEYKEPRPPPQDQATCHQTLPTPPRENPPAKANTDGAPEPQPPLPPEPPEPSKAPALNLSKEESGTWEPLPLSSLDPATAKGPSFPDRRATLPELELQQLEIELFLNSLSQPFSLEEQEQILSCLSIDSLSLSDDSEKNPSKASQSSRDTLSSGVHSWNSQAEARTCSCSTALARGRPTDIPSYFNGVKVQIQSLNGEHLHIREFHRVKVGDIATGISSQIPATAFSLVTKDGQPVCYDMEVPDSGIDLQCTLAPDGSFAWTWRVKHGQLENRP
How it was run: (§2)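 IMQ psoriasis model: 5% imiquimod cream applied to C57 mouse back skin once daily for seven days; oral dosing 60 or 120 mg/kg once daily from day 3, n = 6 per group. Back-skin mRNA measured by qPCR.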

[2] = Half life in Sprague-Dawley rat at 1 mg/kg, iv administered as single bolus dose by LC-MS/MS analysis; assay type: ADME, organism-based; details: in vivo
Mus musculus [3] = test: Suppression of epidermal and dermal cell proliferation in C57 mouse model of IMQ-induced psoriasis assessed as reduction in Ki67 expression in back skin psoriatic lesions at 120 mg/kg, ig administered starting from day 3 post IMQ-challenge and measured 2 days post-last dose of IMQ by immunohistochemical analysis relative to control; assay type: functional; details: C57, topical
How it was run: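 C57 mice given 5% imiquimod cream on back skin q.d. for seven days. Gavage q.d. at 60 or 120 mg/kg from day 3, n = 6 per group. Back-skin frozen sections (6 µm) stained for Ki67 by IHC. % Ki67+ of total cells quantified and normalized to IMQ-only model group. Two-tailed t-test, mean ± SD.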

Mus musculus [4] = test: Suppression of IMQ-induced psoriasis in C57 mouse assessed as reduction in spleen index at 60 mg/kg, ig administered once daily starting from day 3 post IMQ-challenge and measured 2 days post-last dose of IMQ; assay type: functional, organism-based
How it was run: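 IMQ-induced C57 mice (5% cream daily 7 days; i.g. daily from day 3 at the stated dose, n = 6). Spleen weighed per mouse at end of study.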

[5] = target: Mitogen-activated protein kinase kinase kinase 14 (Mus musculus) (UniProt Q9WUL6); test: as §1, with “IL-6” for “IL-10”; assay type: functional, organism-based; how it was run: as §2
T-cell [6] = test: Antiinflammatory activity in mouse T cells assessed as inhibition of conA-induced induced T cell proliferation at 2 uM incubated for 48 hrs by CCK8 assay relative to control; assay type: functional
Homo sapiens [7] = species on record: Homo sapiens; test: Selectivity ratio of IC50 for human JAK3 to IC50 for human NIK
[8] = target: T1, Tyrosine-protein kinase JAK3 (Homo sapiens, UniProt P52333); test: Inhibition of human JAK3 using [GGEEEEYFELVKKKK] as substrate in presence of [gamma33P]ATP by hotspot assay
T1 sequence (P52333 whole entry): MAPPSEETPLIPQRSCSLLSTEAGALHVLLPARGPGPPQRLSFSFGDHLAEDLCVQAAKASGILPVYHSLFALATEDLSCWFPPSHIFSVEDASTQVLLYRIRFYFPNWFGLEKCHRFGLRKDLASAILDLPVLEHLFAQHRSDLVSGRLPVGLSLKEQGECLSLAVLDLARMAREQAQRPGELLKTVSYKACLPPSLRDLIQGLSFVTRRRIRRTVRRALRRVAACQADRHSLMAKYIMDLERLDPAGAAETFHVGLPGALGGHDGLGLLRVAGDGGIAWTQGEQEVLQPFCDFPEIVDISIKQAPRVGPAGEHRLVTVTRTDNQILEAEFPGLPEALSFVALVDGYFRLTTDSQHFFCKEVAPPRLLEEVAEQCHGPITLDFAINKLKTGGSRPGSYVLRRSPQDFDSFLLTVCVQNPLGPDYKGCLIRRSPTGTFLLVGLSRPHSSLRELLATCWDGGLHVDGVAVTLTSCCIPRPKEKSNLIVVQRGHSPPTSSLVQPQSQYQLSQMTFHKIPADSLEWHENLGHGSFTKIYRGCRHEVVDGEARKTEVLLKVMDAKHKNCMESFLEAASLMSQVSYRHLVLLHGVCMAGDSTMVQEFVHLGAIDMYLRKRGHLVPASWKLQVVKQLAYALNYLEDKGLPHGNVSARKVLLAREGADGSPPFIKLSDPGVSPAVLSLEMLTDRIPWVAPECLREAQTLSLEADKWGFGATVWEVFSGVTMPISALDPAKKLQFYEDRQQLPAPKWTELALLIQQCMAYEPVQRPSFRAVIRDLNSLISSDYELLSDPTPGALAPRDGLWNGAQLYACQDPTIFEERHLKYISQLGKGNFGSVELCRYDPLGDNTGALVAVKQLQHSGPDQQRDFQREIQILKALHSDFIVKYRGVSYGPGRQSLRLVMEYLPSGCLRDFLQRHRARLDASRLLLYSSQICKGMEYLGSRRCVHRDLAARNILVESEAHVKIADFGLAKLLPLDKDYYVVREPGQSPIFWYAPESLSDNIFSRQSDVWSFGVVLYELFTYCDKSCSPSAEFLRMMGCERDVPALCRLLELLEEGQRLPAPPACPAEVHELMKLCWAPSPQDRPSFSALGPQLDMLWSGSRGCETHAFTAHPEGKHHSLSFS

Mus musculus [9] = test: Suppression of IMQ-induced psoriasis in ig dosed C57 mouse assessed as reduction in serum IL-17A level administered once daily starting from day 3 post IMQ-challenge and measured 2 days post-last dose of IMQ by ELISA; assay type: functional, organism-based
How it was run: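 IMQ-induced C57 mice (5% cream 7 days; 60 or 120 mg/kg i.g. daily from day 3). Blood collected at end of dosing, held 12 h at 4 °C, centrifuged; serum IL-17A by ELISA. Mean ± SEM.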

[10] = Initial plasma concentration in Sprague-Dawley rat at 1 mg/kg, iv administered as single bolus dose by LC-MS/MS analysis; assay type: ADME, organism-based
[11] = target: Mitogen-activated protein kinase kinase kinase 14 (Mus musculus) (UniProt Q9WUL6); test: In vivo inhibition of NIK in C57 mouse model of IMQ-induced psoriasis assessed as reduction in NF-kappaB signalling in back skin by measuring decrease in TNF-alpha mRNA level at 60 to 120 mg/kg, po administered starting from day 3 post IMQ-challenge and measured 2 days post-last dose of IMQ by qPCR analysis; assay type: functional, organism-based; how it was run: as §2
[12] = target: NT-3 growth factor receptor (Homo sapiens, UniProt Q16288); test: Inhibition of human TRKC using poly[Glu:Tyr] (4:1) as substrate in presence of [gamma33P]ATP by hotspot assay
Sequence of NT-3 growth factor receptor (Q16288 whole entry): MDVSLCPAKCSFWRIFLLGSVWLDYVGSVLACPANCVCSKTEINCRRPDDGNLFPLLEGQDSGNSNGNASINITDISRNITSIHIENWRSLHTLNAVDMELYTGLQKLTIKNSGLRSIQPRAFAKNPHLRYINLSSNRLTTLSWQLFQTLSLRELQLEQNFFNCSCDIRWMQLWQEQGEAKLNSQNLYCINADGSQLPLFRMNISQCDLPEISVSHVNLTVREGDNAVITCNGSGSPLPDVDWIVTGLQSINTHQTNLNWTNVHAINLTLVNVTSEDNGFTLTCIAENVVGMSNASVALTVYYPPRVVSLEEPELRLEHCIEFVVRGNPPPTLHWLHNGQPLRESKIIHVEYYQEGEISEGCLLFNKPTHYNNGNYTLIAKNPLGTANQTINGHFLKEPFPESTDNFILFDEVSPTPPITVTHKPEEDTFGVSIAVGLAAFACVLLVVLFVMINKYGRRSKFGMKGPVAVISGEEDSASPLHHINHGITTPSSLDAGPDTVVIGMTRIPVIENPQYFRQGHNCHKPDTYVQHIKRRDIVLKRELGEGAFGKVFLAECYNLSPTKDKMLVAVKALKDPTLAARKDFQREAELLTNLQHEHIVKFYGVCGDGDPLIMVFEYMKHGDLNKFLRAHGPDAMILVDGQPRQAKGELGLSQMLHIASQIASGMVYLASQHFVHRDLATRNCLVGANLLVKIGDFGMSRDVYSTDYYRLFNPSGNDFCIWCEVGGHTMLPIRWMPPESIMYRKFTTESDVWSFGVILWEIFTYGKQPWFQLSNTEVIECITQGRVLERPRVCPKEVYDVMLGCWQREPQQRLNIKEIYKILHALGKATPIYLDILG

[13] = Intrinsic hepatic clearance in human; assay type: ADME
How it was run: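 Scaled from microsomal intrinsic clearance: CLint,in vitro × microsomal protein per g liver × liver weight per kg body weight.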

Homo sapiens [14] = species on record: Homo sapiens; test: Selectivity ratio of IC50 for human JAK1 to IC50 for human NIK
Aurora kinase B = Aurora kinase B (Homo sapiens, UniProt Q96GD4); test: Inhibition of human Aurora B using [H-LRRASLG] as substrate in presence of [gamma33P]ATP by hotspot assay
Sequence of Aurora kinase B (Q96GD4 whole entry): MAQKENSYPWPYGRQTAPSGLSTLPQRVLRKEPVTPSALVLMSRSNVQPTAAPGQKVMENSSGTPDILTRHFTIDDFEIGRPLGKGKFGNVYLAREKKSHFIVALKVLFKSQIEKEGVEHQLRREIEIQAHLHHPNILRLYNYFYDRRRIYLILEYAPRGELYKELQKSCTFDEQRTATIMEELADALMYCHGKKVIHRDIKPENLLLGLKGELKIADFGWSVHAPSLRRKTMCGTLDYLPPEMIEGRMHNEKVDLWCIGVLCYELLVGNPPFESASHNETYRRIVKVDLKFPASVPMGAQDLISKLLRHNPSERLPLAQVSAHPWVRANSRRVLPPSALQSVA

T-cell [15] = test: Growth inhibition of mouse T cells at 10 uM after 48 hrs by CCK8 assay; assay type: cell-based
How it was run: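 Unstimulated mouse splenic T cells exposed to compound at 10 µM. Growth read by CCK-8 absorbance; […]. Mean ± SD, three independent experiments.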

[16] = Tmax in Sprague-Dawley rat at 10 mg/kg, po administered via gavage by LC-MS/MS analysis; assay type: ADME, organism-based; details: in vivo
How it was run: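 SD rats, 3 per group. Single IV bolus at 1 mg/kg in DMSO:PEG200:saline 20:20:60 (0.2 mg/mL), or oral gavage at 10 mg/kg as suspension in 0.5% CMC-Na/0.2% Tween 80 (1 mg/mL). Plasma protein-precipitated with acetonitrile containing internal standards, then quantified by LC-MS/MS. Parameters derived by noncompartmental analysis. Mean ± SD.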

inhibition [1]: Active
half-life [2]: 56.6 min
inhibition [5]: Active
Ratio IC50 (Homo sapiens [7]): 4 to 20
IC50 [8]: 892 nM
C0 [10]: 377 ng/mL
inhibition [11]: Active
IC50 [12]: 50.1 nM
CLH [13]: 30.6 mL/min/kg
Ratio IC50 (Homo sapiens [14]): 4 to 20
IC50 (Aurora kinase B): 43.2 nM
Tmax [16]: 50 min
SMILES: CC(O)(C#Cc1ccc(N2CCOCC2)c(Nc2ncnc3[nH]ccc23)c1)c1nccs1 (racemic)
inhibition in vivo at 120 mg/kg (Mus musculus [3]): 83%
inhibition (Mus musculus [4]): Active
inhibition at 2 µM (T-cell [6]): 62.3%
inhibition (Mus musculus [9]): Dose-dependent effect
Activity (T-cell [15]): Non-Toxic
